Converted amounts (≈) assume the structure as drawn. The source made the active and inactive calls. The rule behind the calls is not given here.
Assays:
[1] = target: T1, Bifunctional epoxide hydrolase 2 (Rattus norvegicus, UniProt P80299); experiment: Inhibition of recombinant rat soluble epoxide hydrolase using CMNPC as substrate preincubated for 5 mins followed by substrate addition and measured at 30 secs interval for 10 mins by fluorescence assay
T1 sequence (P80299 whole entry): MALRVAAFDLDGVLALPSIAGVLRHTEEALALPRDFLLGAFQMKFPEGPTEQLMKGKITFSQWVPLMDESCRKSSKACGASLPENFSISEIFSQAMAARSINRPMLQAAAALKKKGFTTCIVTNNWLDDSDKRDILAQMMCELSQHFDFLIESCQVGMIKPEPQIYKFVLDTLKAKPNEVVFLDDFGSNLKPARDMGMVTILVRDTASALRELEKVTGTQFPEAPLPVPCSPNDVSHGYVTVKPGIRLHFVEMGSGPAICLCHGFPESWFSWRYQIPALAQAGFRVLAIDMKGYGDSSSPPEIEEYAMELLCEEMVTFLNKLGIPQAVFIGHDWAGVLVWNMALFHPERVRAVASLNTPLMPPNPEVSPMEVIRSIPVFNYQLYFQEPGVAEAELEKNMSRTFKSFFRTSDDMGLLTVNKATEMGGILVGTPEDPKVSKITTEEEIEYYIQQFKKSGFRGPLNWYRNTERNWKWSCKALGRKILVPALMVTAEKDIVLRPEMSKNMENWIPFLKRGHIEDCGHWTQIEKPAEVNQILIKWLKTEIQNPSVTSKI
In short: (§1)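 Purified recombinant enzyme was preincubated with inhibitor (0.4–100,000 nM final) for 5 min at 30 °C in 100 mM sodium phosphate, pH 7.4, with 0.1 mg/mL BSA and 1% DMSO. CMNPC was added at 5 μM final. 6-Methoxynaphthaldehyde fluorescence (ex 330/em 465 nm) was read every 30 s for 10 min. IC50 values are averages of three replicates.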

[2] = system: AR-42J cell line; experiment: Protection against cerulein-induced pancreatic damage in rat AR42J cells assessed as reduction in CHOP mRNA level at 60 uM preincubated for 1 hr followed by cerulein addition and measured after 8 hrs by Trisure-reagent based RT-PCR analysis; type: functional, cell-based; details: time 9.0 hrs
In short: (§2)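 Rat pancreatic acinar AR42J cells are exposed to 10 nM cerulein with or without inhibitor co-incubation at 60 μM. IL-6, TNF-α, CHOP and TRB3 mRNA levels are measured and compared with control and cerulein-only cells. Mean ± SEM, n = 5 per group.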

[3] = system: AR-42J cell line; experiment: Protection against cerulein-induced pancreatic damage in rat AR42J cells assessed as reduction in TNF-alpha mRNA level at 60 uM preincubated for 1 hr followed by cerulein addition and measured after 8 hrs by Trisure-reagent based RT-PCR analysis; type: functional, cell-based; details: time 9.0 hrs; in short: as §2
[4] = Stability in mouse liver microsomes assessed as parent compound remaining measured after 60 mins in presence of NADPH by LC-MS/MS analysis; type: ADME, Microsome; details: read-out: Stabilty
In short: (§3)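 Compound is incubated at 37 °C with human, mouse or rat liver microsomes in 50 mM phosphate buffer pH 7.4. […] Samples at 0–60 min are quenched into acetonitrile; percent parent remaining at 60 min is reported. Testosterone is the positive control.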

[5] = target: Voltage-gated inwardly rectifying potassium channel KCNH2 (Homo sapiens, UniProt Q12809); experiment: Inhibition of human ERG at 10 uM
[6] = physchem; details: 1% DMSO/99% PBS buffer solution
[7] = target: T2, Bifunctional epoxide hydrolase 2 (Mus musculus, UniProt P34914); experiment: Inhibition of recombinant mouse soluble epoxide hydrolase using CMNPC as substrate preincubated for 5 mins followed by substrate addition and measured at 30 secs interval for 10 mins by fluorescence assay; in short: as §1
T2 sequence (P34914 whole entry): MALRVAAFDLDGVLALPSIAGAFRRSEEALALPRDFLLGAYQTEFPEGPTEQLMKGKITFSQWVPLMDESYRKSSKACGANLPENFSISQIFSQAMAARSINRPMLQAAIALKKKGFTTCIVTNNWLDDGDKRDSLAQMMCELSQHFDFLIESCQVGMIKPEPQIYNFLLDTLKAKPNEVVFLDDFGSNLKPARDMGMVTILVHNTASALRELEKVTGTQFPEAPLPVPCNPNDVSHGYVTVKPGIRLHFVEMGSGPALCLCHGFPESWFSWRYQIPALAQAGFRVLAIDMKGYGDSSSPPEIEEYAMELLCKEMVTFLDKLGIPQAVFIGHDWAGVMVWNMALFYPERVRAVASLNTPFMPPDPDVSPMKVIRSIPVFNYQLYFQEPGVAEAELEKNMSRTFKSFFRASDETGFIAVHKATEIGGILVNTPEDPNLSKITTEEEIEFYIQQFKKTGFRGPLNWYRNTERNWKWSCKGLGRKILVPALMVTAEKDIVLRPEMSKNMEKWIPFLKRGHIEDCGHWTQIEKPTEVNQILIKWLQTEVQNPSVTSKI

[8] = AUC (infinity) in CD-1 mouse at 1 mg/kg, iv measured up to 24 hrs by LC-MS analysis; type: ADME, organism-based; set-up: route intravenous, dose 1 mg/kg, time <=24; details: in vivo
In short: (§4)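 Single dose, 1 mg/kg, given to mice intravenously or intraperitoneally. Parameters are taken from the plasma concentration–time profile: T1/2, Tmax, Cmax, C0 (iv only), AUClast, AUCINF_obs, Vz and Cl. Bioavailability is derived from ip versus iv exposure.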

[9] = Tmax in CD-1 mouse at 1 mg/kg, iv measured up to 24 hrs by LC-MS analysis; type: ADME, organism-based; details: in vivo; in short: as §4
[10] = system: AR-42J cell line; experiment: Protection against cerulein-induced pancreatic damage in rat AR42J cells assessed as reduction in TRB3 mRNA level at 60 uM preincubated for 1 hr followed by cerulein addition and measured after 8 hrs by Trisure-reagent based RT-PCR analysis; type: functional, cell-based; details: time 9.0 hrs; in short: as §2
[11] = system: THLE-2; experiment: Cytotoxicity against human THLE-2 cells assessed as reduction in cell viability measured after 72 hrs by ATPlite assay; type: cell-based; details: thle-2, 72 h, read-out: LC50 (the source's name)
In short: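 THLE-2 cells were grown in BEGM with 0.7 μg/mL phosphoethanolamine, 0.5 ng/mL EGF and 10% FBS, plated at 10,000 cells/well and left to adhere for 24 h. Cells were exposed to 0–100 μM final (1% DMSO) for 72 h at 37 °C, 5% CO2.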

[12] = system: AR-42J cell line; experiment: Protection against cerulein-induced pancreatic damage in rat AR42J cells assessed as reduction in IL-6 mRNA level at 60 uM preincubated for 1 hr followed by cerulein addition and measured after 8 hrs by Trisure-reagent based RT-PCR analysis; type: functional, cell-based; details: time 9.0 hrs; in short: as §2
[13] = Stability in rat liver microsomes assessed as parent compound remaining measured after 60 mins in presence of NADPH by LC-MS/MS analysis; type: ADME, Microsome; details: read-out: Stabilty; in short: as §3
[14] = Cytotoxicity against human PBMC assessed as reduction in cell viability measured after 72 hrs by ATPlite assay; details: read-out: LC50 (the source's name)
[15] = Stability in human liver microsomes assessed as parent compound remaining measured after 60 mins in presence of NADPH by LC-MS/MS analysis; type: ADME, Microsome; details: read-out: Stabilty; in short: as §3
[16] = Apparent permeability across basolateral to apical side in human Caco-2 cells at 10 uM measured after 2 hrs by LC-MS/MS analysis; details: caco-2, 2 h

Voltage-gated inwardly rectifying potassium channel KCNH2, sequence (Q12809 whole entry): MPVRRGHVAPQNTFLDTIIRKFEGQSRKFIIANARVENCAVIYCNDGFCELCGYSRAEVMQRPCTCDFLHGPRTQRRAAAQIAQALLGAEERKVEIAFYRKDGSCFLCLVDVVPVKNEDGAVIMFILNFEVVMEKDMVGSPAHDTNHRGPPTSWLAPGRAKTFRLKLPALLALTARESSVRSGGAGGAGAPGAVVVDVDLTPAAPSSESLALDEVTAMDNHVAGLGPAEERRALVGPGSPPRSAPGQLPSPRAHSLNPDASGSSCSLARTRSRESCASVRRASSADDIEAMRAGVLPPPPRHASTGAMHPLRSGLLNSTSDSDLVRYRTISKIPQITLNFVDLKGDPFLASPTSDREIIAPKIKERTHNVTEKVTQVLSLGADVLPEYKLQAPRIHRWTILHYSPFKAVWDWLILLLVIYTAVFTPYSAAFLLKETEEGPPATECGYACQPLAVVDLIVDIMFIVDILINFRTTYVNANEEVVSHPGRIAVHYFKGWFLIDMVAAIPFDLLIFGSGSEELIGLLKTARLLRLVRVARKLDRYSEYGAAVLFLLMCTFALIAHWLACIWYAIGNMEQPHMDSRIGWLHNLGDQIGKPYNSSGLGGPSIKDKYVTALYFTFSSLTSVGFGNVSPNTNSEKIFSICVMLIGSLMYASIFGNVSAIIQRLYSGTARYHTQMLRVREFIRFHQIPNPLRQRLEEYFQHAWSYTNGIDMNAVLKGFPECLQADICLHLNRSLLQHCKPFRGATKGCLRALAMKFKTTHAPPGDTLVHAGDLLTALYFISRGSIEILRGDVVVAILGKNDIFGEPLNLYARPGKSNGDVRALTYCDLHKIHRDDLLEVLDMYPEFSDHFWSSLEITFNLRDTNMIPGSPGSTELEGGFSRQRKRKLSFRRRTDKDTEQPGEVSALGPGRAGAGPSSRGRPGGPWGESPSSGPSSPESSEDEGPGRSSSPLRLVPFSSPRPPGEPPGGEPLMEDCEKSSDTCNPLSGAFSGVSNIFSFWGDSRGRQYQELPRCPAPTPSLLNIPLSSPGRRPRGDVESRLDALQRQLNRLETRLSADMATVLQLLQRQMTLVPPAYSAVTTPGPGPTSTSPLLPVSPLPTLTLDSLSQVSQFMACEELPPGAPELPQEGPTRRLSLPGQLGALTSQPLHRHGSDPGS

Structure (SMILES)	IC50 [1]	Activity [2]	Activity [3]	remaining at 1 h [4]	inhibition (INH) [5]	solubility kinetic at 2 h [6]	IC50 [7]	AUC [8]	Tmax [9]	Activity [10]	CC50 [11]	Activity [12]	remaining at 1 h [13]	CC50 [14]	remaining at 1 h [15]	Papp [16]
CC(C)S(=O)(=O)N1CCC(NC(=O)NC23CC4CC(CC(C4)O2)C3)CC1	0.0019 µM	Active	Active	63.9%	Not Active	34 µM (≈ 13.1 µg/mL)	0.0791 µM	0.05963 µg·h/mL	9.6 min	Active	> 100 µM	Active	63.9%	> 20 µM	72.7%	–
CC(=O)N1CCC(NC(=O)NC23CC4CC(CC(C4)O2)C3)CC1	0.0033 µM	Active	Active	80.5%	Not Active	59 µM (≈ 19 µg/mL)	0.0923 µM	–	–	Active	> 100 µM	Active	85.1%	> 20 µM	88.8%	94.5 nm/s

— ChEMBL document CHEMBL4725350, “2-Oxaadamant-1-yl Ureas as Soluble Epoxide Hydrolase Inhibitors: In Vivo Evaluation in a Murine Model of Acute Pancreatitis” (J Med Chem, 2020)
